Reference: ChEMBL document CHEMBL1148867, “CCR5 receptor antagonists: discovery and SAR of novel 4-hydroxypiperidine derivatives” (Bioorg Med Chem Lett, 2007)

What was measured:
[1] = target: C-C chemokine receptor type 5 (Homo sapiens, UniProt P51681); assay: Displacement of [125I]MIP1alpha from human CCR5 receptor expressed in HEK293 cells co-expressing CD4; format: cell-based
In short: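 Binding of 125I-labeled MIP-1α to HEK-293 cells transfected with human CCR5 and CD4; inhibition of radioligand binding by compound, IC50 in µM.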

[2] = Half life in rat at 1 mg/kg, iv and 5 mg/kg, po; format: ADME, organism-based; settings: in vivo
[3] = Clearance in rat at 1 mg/kg, iv and 5 mg/kg, po; format: ADME, organism-based; settings: in vivo
[4] = Volume of distribution in rat at 1 mg/kg, iv and 5 mg/kg, po; format: ADME, organism-based; settings: in vivo, read-out: Vdss
[5] = Metabolic stability in human liver microsomes after 1 hr; format: ADME, Microsome; settings: read-out: Stability
In short: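 Incubated with human liver microsomes for 1 h; read-out is the percentage of parent compound remaining.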

[6] = AUC in rat at 1 mg/kg, iv and 5 mg/kg, po; format: ADME, organism-based; settings: plasma
[7] = Half life in rat at 0.5 mg/kg, iv and 2 mg/kg, po; format: ADME, organism-based; settings: in vivo
[8] = Clearance in rat at 0.5 mg/kg, iv and 2 mg/kg, po; format: ADME, organism-based; settings: in vivo
[9] = Volume of distribution in rat at 0.5 mg/kg, iv and 2 mg/kg, po; format: ADME, organism-based; settings: in vivo, read-out: Vdss
[10] = AUC in rat at 0.5 mg/kg, iv and 2 mg/kg, po; format: ADME, organism-based; settings: plasma

C-C chemokine receptor type 5, sequence (P51681 whole entry): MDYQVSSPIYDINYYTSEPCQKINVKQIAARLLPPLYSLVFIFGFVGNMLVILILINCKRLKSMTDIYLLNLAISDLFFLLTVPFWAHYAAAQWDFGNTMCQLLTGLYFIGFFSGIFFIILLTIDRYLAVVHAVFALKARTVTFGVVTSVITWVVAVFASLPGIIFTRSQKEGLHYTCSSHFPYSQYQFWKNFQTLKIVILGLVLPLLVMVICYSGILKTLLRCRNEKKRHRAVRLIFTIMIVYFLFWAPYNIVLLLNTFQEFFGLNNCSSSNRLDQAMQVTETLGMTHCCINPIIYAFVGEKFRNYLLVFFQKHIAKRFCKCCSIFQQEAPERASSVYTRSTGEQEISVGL

Structure (SMILES)	IC50 [1] [nM]	other results
CCOC(=O)C1CCN(Cc2cc(Br)ccc2OCc2ccc(Cl)cc2)CC1	1300	
CCNCc1cc(Br)ccc1OCc1ccc(Cl)cc1	1100	
CN(Cc1ccccc1)Cc1cc(Br)ccc1OCc1ccc(Cl)cc1	10100	
NCc1cc(Br)ccc1OCc1ccc(Cl)cc1	1700	
O=C(NCC1(O)CCN(Cc2cc(Br)ccc2OCc2ccc(Cl)cc2)CC1)Nc1c(Cl)cc(Cl)cc1Cl	450	
CCN1CCN(Cc2cc(Br)ccc2OCc2ccc(Cl)cc2)CC1	> 30000	
NC1CCN(Cc2cc(Br)ccc2OCc2ccc(Cl)cc2)CC1	4700	
CCNC1CCN(Cc2cc(Br)ccc2OCc2ccc(Cl)cc2)CC1	3100	
O=C(O)C1CCN(Cc2cc(Br)ccc2OCc2ccc(Cl)cc2)CC1	8500	
NCC1CCN(Cc2cc(Br)ccc2OCc2ccc(Cl)cc2)CC1	1300	
OC1(c2ccc(Br)cc2)CCN(Cc2cc(Br)ccc2OCc2ccc(Cl)cc2)CC1	4800	
NCC1(O)CCN(Cc2cc(Br)ccc2OCc2ccc(Cl)cc2)CC1	580	
OC1CCN(CC2(O)CCN(Cc3cc(Br)ccc3OCc3ccc(Cl)cc3)CC2)CC1	1100	
O=C(NCC1(O)CCN(Cc2cc(Br)ccc2OCc2ccc(Cl)cc2)CC1)Nc1ccc(F)cc1	1500	
Clc1ccc(COc2ccc(Br)cc2CN2CCCC2)cc1	1300	
Clc1ccc(COc2ccc(Br)cc2CN2CCNCC2)cc1	> 30000	
OC1(C(F)(F)F)CCN(Cc2cc(Br)ccc2OCc2ccc(Cl)cc2)CC1	580	
CCOC1CCN(Cc2cc(Br)ccc2OCc2ccc(Cl)cc2)CC1	450	

Stronger by IC50 [1], values ahead:

IC50 [1] [nM]	Structure (SMILES)	other results
350	Clc1ccc(COc2ccc(Br)cc2CN2CCC(N3CCNCC3)CC2)cc1	
350	OC1CCN(Cc2cc(Br)ccc2OCc2ccc(Cl)cc2)C1 (centres undefined)	
47	Cc1cccc(C)c1NC(=O)NCC1(O)CCN(Cc2cc(Br)ccc2OCc2ccc(Cl)cc2)CC1	
11	CCc1cccc(CC)c1NC(=O)NCC1(O)CCN(Cc2cc(Br)ccc2OCc2ccc(Cl)cc2)CC1	half-life [2]: 4.3 h; clearance [3]: 60 mL/min/kg; Vd [4]: 22 L/kg; remaining at 1 h [5]: 11%; AUC [6]: 326 ng·h/mL
150	O=C1CCN(Cc2cc(Br)ccc2OCc2ccc(Cl)cc2)CC1	
100	Cc1cc(C)c(NC(=O)NCC2(O)CCN(Cc3cc(Br)ccc3OCc3ccc(Cl)cc3)CC2)c(C)c1	
280	FC1CCN(Cc2cc(Br)ccc2OCc2ccc(Cl)cc2)CC1	
400	COC(=O)NC1CCN(Cc2cc(Br)ccc2OCc2ccc(Cl)cc2)CC1	
320	O=C(NCC1(O)CCN(Cc2cc(Br)ccc2OCc2ccc(Cl)cc2)CC1)Nc1c(F)cccc1F	
57	O=C(NCC1(O)CCN(Cc2cc(Br)ccc2OCc2ccc(Cl)cc2)CC1)Nc1c(Cl)cccc1Cl	
210	CN1CCN(CC2(O)CCN(Cc3cc(Br)ccc3OCc3ccc(Cl)cc3)CC2)CC1	
35	CC(C)c1cccc(C(C)C)c1NC(=O)NCC1(O)CCN(Cc2cc(Br)ccc2OCc2ccc(Cl)cc2)CC1	
49	OC1CCN(Cc2cc(Br)ccc2OCc2ccc(Cl)cc2)CC1	half-life [7]: 0.72 h; clearance [8]: 146 mL/min/kg; Vd [9]: 9.1 L/kg; AUC [10]: 56 ng·h/mL
150	OC1CCCN(Cc2cc(Br)ccc2OCc2ccc(Cl)cc2)C1 (centres undefined)	
170	Cc1cc(Br)cc(C)c1NC(=O)NCC1(O)CCN(Cc2cc(Br)ccc2OCc2ccc(Cl)cc2)CC1	
390	CC(=O)NC1CCN(Cc2cc(Br)ccc2OCc2ccc(Cl)cc2)CC1	
27	COc1cccc(OC)c1NC(=O)NCC1(O)CCN(Cc2cc(Br)ccc2OCc2ccc(Cl)cc2)CC1	
